Cl transport mod: modulators of human KCC2 chloride dependent transport; KCC2 cells, thallium flux FluoZin-2 fluorescence; B-score of Tl+ flux slope (higher = more flux/activation; lower = inhibition) at 10 µM; 2.2% of 190,000 active;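 active = thallium flux slope and its plate-corrected score both differing from the plate sample mean at a set confidence after two filtering rounds, in either direction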;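 also: slope of fluorescence scaled to starting intensity during 10 to 20 s after thallium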
Target sequence (Q9H2X9 whole entry, looked up): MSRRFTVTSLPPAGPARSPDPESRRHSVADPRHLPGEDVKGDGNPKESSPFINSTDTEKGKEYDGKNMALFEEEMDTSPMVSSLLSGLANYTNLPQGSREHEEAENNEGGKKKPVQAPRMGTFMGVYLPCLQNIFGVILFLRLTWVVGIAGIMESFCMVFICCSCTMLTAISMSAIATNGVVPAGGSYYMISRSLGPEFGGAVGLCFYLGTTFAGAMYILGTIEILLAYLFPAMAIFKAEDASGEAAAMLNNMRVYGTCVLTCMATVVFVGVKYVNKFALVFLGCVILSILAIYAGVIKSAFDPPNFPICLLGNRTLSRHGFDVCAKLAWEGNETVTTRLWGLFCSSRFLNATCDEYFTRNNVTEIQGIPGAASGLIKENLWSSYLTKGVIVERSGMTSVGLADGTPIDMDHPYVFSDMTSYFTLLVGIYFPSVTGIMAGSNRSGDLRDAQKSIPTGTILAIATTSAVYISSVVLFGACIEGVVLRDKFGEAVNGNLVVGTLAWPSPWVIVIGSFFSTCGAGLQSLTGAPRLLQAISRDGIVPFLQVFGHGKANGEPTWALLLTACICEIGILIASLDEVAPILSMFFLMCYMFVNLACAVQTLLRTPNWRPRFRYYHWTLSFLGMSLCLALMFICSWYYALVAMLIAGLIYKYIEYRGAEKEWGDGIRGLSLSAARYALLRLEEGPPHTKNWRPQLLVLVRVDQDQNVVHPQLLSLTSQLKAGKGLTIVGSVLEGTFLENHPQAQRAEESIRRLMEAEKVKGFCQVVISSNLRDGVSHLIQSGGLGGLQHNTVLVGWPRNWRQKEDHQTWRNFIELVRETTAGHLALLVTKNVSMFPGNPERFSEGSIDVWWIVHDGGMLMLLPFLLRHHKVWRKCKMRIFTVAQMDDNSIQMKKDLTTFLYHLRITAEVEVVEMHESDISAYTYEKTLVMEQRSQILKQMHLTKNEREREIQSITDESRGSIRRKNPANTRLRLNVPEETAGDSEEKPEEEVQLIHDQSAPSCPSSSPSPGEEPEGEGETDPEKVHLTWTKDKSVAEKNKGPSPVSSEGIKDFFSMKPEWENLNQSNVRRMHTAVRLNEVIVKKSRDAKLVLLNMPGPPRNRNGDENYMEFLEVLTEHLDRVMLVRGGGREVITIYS
RBBP9 inhibitor: human RBBP9 hydrolase inhibition; O75884; recombinant RBBP9, FP-Rh probe fluorescence polarization; inhibition, % at 7.94 µM; 0.2% of 220,000 active;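 active = inhibition above the campaign mean of all tested compounds plus 3 SD, cut at about 14% in these data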;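 also: plate controls were DMSO wells with RBBP9 for no effect and wells lacking RBBP9 protein for full effect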
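Measured by – fluorescence polarization · Test system – RBBP9 protein · Input – 2.5 µM RBBP9 dispensing solution, before mixing · Measure – percent inhibition from mP, scaled between DMSO and no-protein wells · Benchmarks – DMSO-treated enzyme wells and wells lacking RBBP9 · Times – preincubation 30 min plus labeling 45 min at 25 °C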
14-3-3 Bad inh: disrupts binding of bovine 14-3-3 zeta to phospho-Bad peptide. P63103. TR-FRET 14-3-3zeta/Dy647-pBad peptide displacement, 1 h. inhibition, % at 21.7 µM. 0.71% of 220,000 active. AID 781;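 active = inhibition above about 70%, limit read from the data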;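 also: 0% = full 14-3-3 plus peptide FRET controls and 100% = background without 14-3-3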
p47phox inh: inhibitors of human p47phox binding | P14598 | p47phox/p22phox peptide binding, fluorescence polarization, 2 h | inhibition, % at 24.7 µM | 0.53% of 220,000 active | AID 1274;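 active = inhibition above about 30%, limit read from the data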;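 also: 0% = p47phox with labelled peptide and 100% = labelled peptide alone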
ROMK mod: modulates human ROMK potassium channel activity. P48048. Tet-inducible ROMK, thallium flux fluorescence; actives lie on both sides. B-score at 10 µM. 2% of 130,000 active;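 active = signal ratio slope over the read window, or its plate-corrected B-score, at least 3 SD from the plate mean, either direction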;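 also: B-score of the F/F0 ratio slope over 7 to 12 s after thallium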
WT yeast gro inh: growth inhibition of WT yeast, mitochondrial fusion screen; mitochondrial fusion phenotypic screen, WT strain; inhibition, % at 10 µM; 2.1% of 190,000 active; in the data active = inhibition above about 58%; tested in S. cerevisiae
KCC2 secondary: confirmation of human KCC2 transport modulators; HEK293-KCC2, thallium flux, FluoZin2 fluorescence; stronger effect = higher value; shares compounds with Cl transport mod; AID 1713; normalised thallium flux (F/F0 slope) at 10 µM; 15% of 3,700 active;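 active = thallium flux slope above the same plate's solvent-only control mean plus 3 SD; inconclusive = the two replicate wells disagree; inactive = no significant difference from solvent-only control wells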
KCC2 bumet counter: bumetanide-insensitive thallium flux in KCC2 cells with ouabain, counter-screen. HEK293-KCC2 + bumetanide/ouabain, thallium flux FluoZin2; stronger effect = higher value. normalized thallium flux at 10 µM. shares compounds with Cl transport mod. 49% of 3,700 active;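 active = thallium entry rate above the same plate's blocked-transporter control wells by more than 3 SD; inconclusive = the two repeat wells disagree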;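 also: raw slope of fluorescence over initial fluorescence between 10 and 20 s after thallium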
KCC2 secondary2: confirmation of human KCC2 transport modulators. normalized thallium flux at 10 µM. 23% of 3,700 active. HEK293-KCC2, thallium flux FluoZin2 fluorescence; actives lie on both sides; F/F0 rise rate, 10–20 s post-thallium. shares compounds with Cl transport mod;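 active = thallium flux slope more than 3 SD above or below the plate's solvent-only control mean, mostly below; inconclusive = the two repeat wells disagreed; inactive = no significant shift from solvent-only controls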;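 also: raw slope with 0.1% DMSO as baseline and bumetanide as block control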
HEK counter1: parental HEK flux effect, counter-screen; thallium flux rate (normalised fluorescence) at 10 µM; AID 1716; 46% of 3,700 active; HEK293 parental cells, thallium flux FluoZin2, ouabain; baseline-ratio fluorescence slope, 10–20 s after thallium; shares compounds with Cl transport mod;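 active = thallium flux rate significantly above the same plate's solvent-only control wells, beyond their mean plus 3 SD; inconclusive = the two replicate wells gave conflicting results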
KCC2 ouabain: KCC2 (human) modulation, ouabain retest | HEK293-KCC2, thallium flux FluoZin2 fluorescence; bidirectional: low = inhibitor, high = activator | shares compounds with Cl transport mod | 48% of 3,700 active | raw Tl+ flux slope (below DMSO = inhibition, above = activation) at 10 µM;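 active = thallium flux slope beyond 3 SD from same-plate DMSO control mean in most replicates, usually higher, sometimes lower; inconclusive = repeat tests gave conflicting results; inactive = no significant difference from controls in most replicates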;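 also: slope of initial-normalized fluorescence between seconds 10 and 20 after thallium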
HEK293 Tl flux2: acts in parental HEK cells, second KCC2 counter-screen; HEK293 parental, thallium flux FluoZin-2 fluorescence slope; shares compounds with Cl transport mod; 33% of 3,700 active; thallium flux slope at 10 µM;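 active = thallium flux slope above the same plate's solvent-control mean plus 3 SD in both duplicate wells; inconclusive = duplicate wells that disagreed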;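 also: run without ouabain in cells lacking the KCC2 cotransporter; slope of fluorescence scaled to its starting value between 10 and 20 s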
* marks the source's active call; other numbers are inactive results; u = inconclusive; x = no result shown. Shown are actives, neighbours in structure and some others; about 5.8% of the full set was active somewhere.

SMILES	Cl transport mod	RBBP9 inhibitor	14-3-3 Bad inh	p47phox inh	ROMK mod	WT yeast gro inh	KCC2 secondary	KCC2 bumet counter	KCC2 secondary2	HEK counter1	KCC2 ouabain	HEK293 Tl flux2
CN(Cc1cnn(-c2ccc(F)cc2)c1)Cc1nc(Cc2ccccc2)no1	-3	-1	10	6	-2.3	3	x	x	x	x	x	x
CC1(C(=O)NC(=S)NNC(=O)c2ccncc2)CCCCC1	2.8	-6	-19	-4	0.7	2	x	x	x	x	x	x
COc1cc(/C=C/C(=O)OCC(=O)Nc2ccc(C)c(S(=O)(=O)N3CCCCC3)c2)ccc1O	-2.4	-11	-9	-5	0.023	-12	x	x	x	x	x	x
C#CCOCCOCCOCCNc1nc(N2CCN(C(=O)[C@H]([C@@H](C)CC)n3cc([C@@H](N)Cc4ccc(O)cc4)nn3)CC2)nc(N2CCN(C(=O)[C@H](CCCCN)n3cc([C@@H](N)C(C)CC)nn3)CC2)n1 (stereo partly specified)	-0.0081	-7	0	3	x	-8	x	x	x	x	x	x
O=c1[nH]c2ccc(S(=O)(=O)N3CCN(c4ccccc4F)CC3)cc2s1	-4.8*	-2	-6	-15	x	37	0.0069	0.005	0.024*	0.0068	0.013*	0.0099
Cc1cc(C)n(CCC(=O)N/N=C/c2ccc(Br)c([N+](=O)[O-])c2)n1	-0.61	4	5	-4	-0.1	x	x	x	x	x	x	x
O=C1CCN(Cc2nc(-c3ccc(Cl)cc3)no2)CCN1	x	-7	-6	0	0.31	6	x	x	x	x	x	x
Cc1cc(Oc2cc(N)cc([N+](=O)[O-])c2)ccc1Cl	0.49	-8	-22	-8	0.067	-1	x	x	x	x	x	x
Cn1c(O)c(N=NC(=S)Nc2ccccc2F)c2cc(S(=O)(=O)N3CCOCC3)ccc21	37*	-1	-24	-10	0.1	74*	0.016*	0.056*	0.036	u	0.044*	u
Nc1ccc(Br)c2c1C(=O)c1ccccc1C2=O	-3.8*	-5	7	37*	x	-2	u	u	0.032	u	0.018	0.011
CCC1=NN2C(=N)/C(=C\c3cccn3-c3cccc(Cl)c3)C(=O)N=C2S1	8.8*	1	-16	-23	1.9	62*	0.017	0.05*	u	0.021*	0.026*	0.021*
O=C(Nc1ccccc1C(F)(F)F)c1cc2ncc(CCCl)cn2n1	-2	-3	9	-4	1.1	-5	x	x	x	x	x	x
Cc1ccc(C2(C(F)(F)F)NC(=O)N3CCCN=C3S2)cc1 (stereo unspecified)	3.9*	2	-7	-1	x	-11	0.0053	0.0039	0.031	0.0071	0.018	0.0095
C(=N\Nc1nc2ccccc2s1)/c1ccccn1	6.9*	4	-27	-19	x	x	0.0086	u	0.032	u	0.02	0.012
CSCCC(NC(=O)c1ccccc1)C(=O)Nc1ccc(NC(C)=O)cc1 (stereo unspecified)	0.14	-4	-22	-5	0.088	-8	x	x	x	x	x	x
CC1OC(OC2C(OC3C(O[C@H]4CC[C@]5(C)C6C=C[C@]78OC[C@@]9(CC[C@@H](C)[C@H](C)C97)[C@H](O)C[C@@]8(C)[C@]6(C)CC[C@H]5C4(C)C)OC(C)C(O)C3O)OC(CO)C(O)C2O)C(O)C(O)C1O (stereo partly specified)	28*	x	1	7	x	x	u	0.025*	0.032	0.043*	u	0.011
COc1ccc(/C=C(/NC(=O)/C=C/c2ccccc2)C(=O)NCCCCCC(=O)O)cc1	2.2	-10	-7	-10	x	x	x	x	x	x	x	x
COc1ccc(OCCn2c(C)c(/C=N/n3cnnc3)c3ccccc32)cc1	1.6	-9	-3	1	x	-10	x	x	x	x	x	x
CCn1c(=O)c2c(n3c(=S)[nH]nc13)-c1ccccc1CC21CCCCC1	65*	-2	-20	-5	0.31	7	0.0072	0.07*	u	0.06*	0.059*	0.034*
COc1cccc(C(=O)Nc2cccc(C(=O)N3CCOCC3)c2)c1	0.19	-4	-2	-11	0.02	9	x	x	x	x	x	x
CC(=O)Nc1sc2c(c1C(N)=O)CCCC2	0.26	-10	-10	-7	x	-1	x	x	x	x	x	x
COC(=O)CC1C(=O)NCCN1C(=O)CSc1nc2ccccc2c(=O)n1CC(C)C (stereo unspecified)	22*	-7	-20	0	1.4	-12	0.0067	0.035*	0.04*	0.032*	0.038*	0.026*
CC(C)(C)NC(=O)C12CC3CC(CC(Cl)(C3)C1)C2	-0.03	-10	10	0	x	1	x	x	x	x	x	x
CC(=O)/C(=N\Nc1ccc(C)cc1)Sc1nncn1C	-0.53	-3	4	-11	0.17	16	x	x	x	x	x	x
CCCCCn1c(CNC(=O)CCC)nc2ccccc21	-4.6*	-7	6	-9	x	-9	0.006	0.0039	0.032	0.0069	0.018	u
SMILES	Cl transport mod	RBBP9 inhibitor	14-3-3 Bad inh	p47phox inh	ROMK mod	WT yeast gro inh	KCC2 secondary	KCC2 bumet counter	KCC2 secondary2	HEK counter1	KCC2 ouabain	HEK293 Tl flux2
Nc1ccc(C(=O)OCC(=O)N2CCN(C(=O)c3ccco3)CC2)cc1[N+](=O)[O-]	0.02	-13	5	-5	x	-4	x	x	x	x	x	x
Cc1ccccc1C(=O)NC(=S)Nc1ccccc1N1CCCC1	11*	-13	-13	-7	-0.11	23	0.0068	0.025*	0.031	0.026*	0.03*	0.015*
CC1CCCCN1C(=O)CSc1nnc(-c2c[nH]c3ccccc23)o1 (stereo unspecified)	-3.3*	-5	9	-4	0.96	-11	0.018	0.0048	0.023*	0.0074	0.015	0.01
Cc1ccc(Cn2c(=N)c(C(=O)NCc3ccco3)cc3c(=O)n4ccccc4nc32)cc1	5.7*	-5	-6	-1	x	16	0.0053	u	u	0.0055*	0.018	0.0098
Cc1ccc(NC(=S)NC(NC(=O)c2ccco2)C(Cl)(Cl)Cl)cc1 (stereo unspecified)	8.2*	-1	-13	-55	-0.32	1	0.0074	0.0043	0.029	0.0079	0.018	0.011
CCCN(CCC)C(=O)Nc1cc(Cl)ccc1OC	-1	-9	0	-4	x	x	x	x	x	x	x	x
CNC(=S)Nc1cc(C)ccc1OC(F)F	0.52	6	6	x	-0.54	1	x	x	x	x	x	x
N/C(Cc1cccs1)=N\OC(=O)COc1ccccc1Cl	x	0	-8	-10	-0.82	25	0.0082	0.0054	0.032	u	0.018	0.0093
O=C(NC(=S)N1CCN(c2ccccn2)CC1)c1ccccc1	17*	1	0	-11	0.12	-5	0.0062	0.043*	0.035	0.03*	0.039*	0.019*
